Assay [1] relates to Hamster. The assay can be described thus: Inhibition of cholesterol synthesis in hamster at 10 mg/kg, po after 3 to 5 hrs relative to control. Type of assay: functional, Cricetinae. On the set-up: scale not given: the % may be the effect or the level left. The method in brief:
(§1)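 Male Syrian Golden hamsters received a single oral 10 mg/kg dose. A bolus of sodium 14C-acetate was given at 2, 3 or 4 h post-dose, giving 2–4, 3–5 and 4–6 h windows. Label incorporated into plasma cholesterol was measured over the following 2 h. Results are reported as percent change in incorporation relative to vehicle-dosed animals.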

Assay [2] is described as follows: Inhibition of cholesterol synthesis in rat hepatocytes. Type of assay: functional, cell-based. The following applies: Hepatocyte.
Assay [3] deals with T1, 3-hydroxy-3-methylglutaryl-coenzyme A reductase (Rattus norvegicus, UniProt P51639).
T1 sequence (P51639 whole entry): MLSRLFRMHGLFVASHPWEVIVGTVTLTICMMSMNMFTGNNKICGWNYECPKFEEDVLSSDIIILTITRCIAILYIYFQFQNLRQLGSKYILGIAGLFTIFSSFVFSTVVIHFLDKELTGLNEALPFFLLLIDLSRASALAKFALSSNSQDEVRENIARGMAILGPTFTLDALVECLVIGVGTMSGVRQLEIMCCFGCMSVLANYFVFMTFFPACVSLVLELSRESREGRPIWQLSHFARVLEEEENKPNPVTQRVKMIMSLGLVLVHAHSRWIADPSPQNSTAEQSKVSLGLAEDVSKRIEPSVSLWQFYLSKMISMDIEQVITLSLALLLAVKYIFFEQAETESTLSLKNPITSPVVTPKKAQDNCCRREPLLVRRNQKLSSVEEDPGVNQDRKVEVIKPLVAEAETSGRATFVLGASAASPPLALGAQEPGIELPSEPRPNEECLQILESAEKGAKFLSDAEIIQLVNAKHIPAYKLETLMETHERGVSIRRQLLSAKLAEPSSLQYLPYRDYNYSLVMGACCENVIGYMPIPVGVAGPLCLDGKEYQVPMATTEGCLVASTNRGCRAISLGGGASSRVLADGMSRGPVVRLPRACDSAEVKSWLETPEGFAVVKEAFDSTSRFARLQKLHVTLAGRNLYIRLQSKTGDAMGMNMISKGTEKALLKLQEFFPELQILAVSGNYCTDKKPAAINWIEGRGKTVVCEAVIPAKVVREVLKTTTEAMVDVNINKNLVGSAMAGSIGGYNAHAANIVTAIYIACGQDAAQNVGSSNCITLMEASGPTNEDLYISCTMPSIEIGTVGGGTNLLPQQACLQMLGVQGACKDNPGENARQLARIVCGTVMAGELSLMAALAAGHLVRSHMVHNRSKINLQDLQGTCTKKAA
The assay can be described thus: Inhibition of HMG-CoA reductase in rat liver microsomes. On the set-up: species or system Microsome.

For a further assay, the system named is L6. The assay can be described thus: Inhibition of cholesterol synthesis in L6 myocytes. Type of assay: functional, cell-based. The settings on record: Rattus norvegicus.
Assay [4] deals with Hamster. The assay can be described thus: Inhibition of cholesterol synthesis in hamster at 10 mg/kg, po after 2 to 4 hrs relative to control. Type of assay: functional, Cricetinae. On the set-up: scale not given: the % may be the effect or the level left. The method in brief:
as §1

As a reminder, the IC50 is the concentration at which inhibition is half-maximal.

Turning to `CC(C)c1c(C(=O)N(C)Cc2ccc(F)c(F)c2)nn(-c2ccc(F)cc2)c1OC[C@@H](O)C[C@@H](O)CC(=O)O`, the Activity in the assay on Hamster [1] was -5%. Also, the figures for the IC50 (in assay [2]; in assay [3]; with L6) were 8 nM, 5.7 nM and 4570 nM, respectively.

Turning to `CC(C)c1c(C(=O)N(C)Cc2ccccc2F)nn(-c2ccc(F)cc2)c1OC[C@@H](O)C[C@@H](O)CC(=O)O`, in the assay with Hamster [1], the Activity was -4%. In addition, the figures for the IC50 (in assay [2]; in assay [3]; in the assay on L6) were 3.2 nM, 8.7 nM and 11600 nM, respectively.

Take `CC(C)c1c(C(=O)N(C)CC2CCCCC2)nn(-c2ccc(F)cc2)c1OC[C@@H](O)C[C@@H](O)CC(=O)O`: the Activity in the assay on Hamster [1] was found to be 23%. The IC50 in assay [2] stood at 1.3 nM; in assay [3], 6.2 nM; in the assay with L6, 2510 nM.

For the compound `CC(C)c1c(C(=O)N2CCC[C@H](c3ccccc3)C2)nn(-c2ccc(F)cc2)c1CC[C@@H](O)C[C@@H](O)CC(=O)O`, the Activity with Hamster [1] is on record as -57%; with Hamster [4], -78%. For the same compound, the IC50 in assay [2] turned out to be 0.28 nM; in assay [3], 2.1 nM; with L6, 310 nM.

For `COCc1cccc(CNC(=O)c2nn(-c3ccc(F)cc3)c(OC[C@@H](O)C[C@@H](O)CC(=O)O)c2C(C)C)c1`, the Activity in the assay on Hamster [1] is given as -6%. Besides, the IC50 came out at 1.1 nM in assay [2], 31 nM in assay [3] and 3600 nM with L6.

Regarding `CC(C)c1c(C(=O)N(C)Cc2cccc(Cl)c2)nn(-c2ccc(F)cc2)c1OC[C@@H](O)C[C@@H](O)CC(=O)O`, the Activity with Hamster [1] is recorded as 0%. Also, the IC50 in assay [2] was 1.8 nM; in assay [3], 8.3 nM; with L6, 2120 nM.

Source of the values: ChEMBL document CHEMBL1139802, “Pyrazole inhibitors of HMG-CoA reductase: an attempt to dramatically reduce synthetic complexity through minimal analog re-design” (Bioorg Med Chem Lett, 2007).
